How the values were obtained:
[1] = test system: Candida albicans; assay: Antifungal activity against Candida albicans isolated from human incubated for 72 hrs followed by serial sub-cultivation for 72 hrs by serial dilution technique; assay type: functional
How it was run: (§1)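 MFC: material from 72 h malt broth microdilution wells was serially sub-cultured into fresh broth plates and incubated a further 72 h at 28 °C. Fungicidal concentration is taken from growth after sub-culture. Duplicate, repeated three times.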

[2] = test system: Aspergillus flavus; assay: Antifungal activity against Aspergillus flavus ATCC 9643 incubated for 72 hrs followed by serial sub-cultivation for 72 hrs by serial dilution technique; assay type: functional; settings: ATCC 9643, 72 h; how it was run: as §1
[3] = test system: Micrococcus flavus; assay: Antibacterial activity against Micrococcus flavus ATCC 10240 after 24 hrs by microdilution method; assay type: functional; settings: ATCC 10240, 24 h
How it was run: (§2)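 Broth microdilution in 96-well plates. Bacterial suspensions were adjusted in sterile saline to 1.0 × 10⁵ CFU/ml, prepared daily and kept at 4 °C. Compound was added to LB broth with 1.0 × 10⁴ CFU per well and shaken at 160 rpm for 24 h at […] (so in the source). MIC is the lowest concentration with no visible growth under a binocular microscope. OD655 was also read. Duplicate, repeated three times.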

[4] = test system: Talaromyces funiculosus; assay: Ratio of bifonazole to compound for Penicillium funiculosum ATCC 36839; assay type: functional
[5] = test system: Candida albicans; assay: Antifungal activity against Candida albicans isolated from human after 72 hrs by serial dilution technique; assay type: functional
How it was run: (§3)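 Modified microdilution in 96-well plates. Fungi were kept on malt agar at 4 °C. Spores were washed off in sterile 0.85% saline with 0.1% Tween 80. Compounds were dissolved at 1 mg/ml in 5% DMSO with 0.1% Tween 80 and added to malt broth with inoculum. Plates were shaken at 160 rpm for 72 h at 28 °C. Duplicate, repeated three times.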

[6] = test system: Pseudomonas aeruginosa; assay: Ratio of ampicillin MIC to compound MIC for Pseudomonas aeruginosa ATCC 27853; assay type: functional
[7] = test system: Trichoderma viride; assay: Antifungal activity against Trichoderma viride IAM 5061 incubated for 72 hrs followed by serial sub-cultivation for 72 hrs by serial dilution technique; assay type: functional; settings: IAM 5061, 72 h; how it was run: as §1
[8] = test system: Penicillium ochrochloron; assay: Antifungal activity against Penicillium ochrochloron ATCC 9112 incubated for 72 hrs followed by serial sub-cultivation for 72 hrs by serial dilution technique; assay type: functional; settings: ATCC 9112, 72 h; how it was run: as §1
[9] = test system: Pseudomonas aeruginosa; assay: Antibacterial activity against Pseudomonas aeruginosa ATCC 27853 after 24 hrs by microdilution method; assay type: functional; settings: ATCC 27853, 24 h; how it was run: as §2
[10] = test system: Enterococcus faecalis; assay: Antibacterial activity against Enterococcus faecalis isolated from human after 24 hrs by microdilution method; assay type: functional; how it was run: as §2
[11] = test system: Enterococcus faecalis; assay: Antibacterial activity against Enterococcus faecalis isolated from human incubated for 24 hrs followed by serial sub-cultivation for 24 hrs by microdilution; assay type: functional
How it was run: (§4)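 MBC: after the 24 h LB broth microdilution (1.0 × 10⁴ CFU per well, 160 rpm), wells were serially sub-cultured into fresh broth plates and incubated a further 24 h. MBC is the lowest concentration with no visible growth, taken as 99.5% killing of the original inoculum. Duplicate, repeated three times.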

[12] = test system: Candida albicans; assay: Ratio of ketoconazole to compound for Candida albicans isolated from human; assay type: functional
[13] = test system: Trichoderma viride; assay: Antifungal activity against Trichoderma viride IAM 5061 after 72 hrs by serial dilution technique; assay type: functional; settings: IAM 5061, 72 h; how it was run: as §3
[14] = test system: Aspergillus ochraceus; assay: Ratio of ketoconazole to compound for Aspergillus ochraceus ATCC 12066; assay type: functional
[15] = test system: Aspergillus niger; assay: Antifungal activity against Aspergillus niger ATCC 6275 after 72 hrs by serial dilution technique; assay type: functional; settings: ATCC 6275, 72 h; how it was run: as §3
[16] = test system: Aspergillus ochraceus; assay: Antifungal activity against Aspergillus ochraceus ATCC 12066 incubated for 72 hrs followed by serial sub-cultivation for 72 hrs by serial dilution technique; assay type: functional; settings: ATCC 12066, 72 h; how it was run: as §1
[17] = test system: Aspergillus fumigatus; assay: Antifungal activity against Aspergillus fumigatus isolated from human incubated for 72 hrs followed by serial sub-cultivation for 72 hrs by serial dilution technique; assay type: functional; how it was run: as §1
[18] = test system: Aspergillus niger; assay: Ratio of bifonazole to compound for Aspergillus niger ATCC 6275; assay type: functional
[19] = test system: Listeria monocytogenes; assay: Antibacterial activity against Listeria monocytogenes NCTC 7973 incubated for 24 hrs followed by serial sub-cultivation for 24 hrs by microdilution; assay type: functional; settings: NCTC 7973, 24 h; how it was run: as §4
[20] = test system: Listeria monocytogenes; assay: Antibacterial activity against Listeria monocytogenes NCTC 7973 after 24 hrs by microdilution method; assay type: functional; settings: NCTC 7973, 24 h; how it was run: as §2
[21] = test system: Micrococcus flavus; assay: Antibacterial activity against Micrococcus flavus ATCC 10240 incubated for 24 hrs followed by serial sub-cultivation for 24 hrs by microdilution; assay type: functional; settings: ATCC 10240, 24 h; how it was run: as §4
[22] = test system: Candida albicans; assay: Ratio of bifonazole to compound for Candida albicans isolated from human; assay type: functional
[23] = test system: Aspergillus niger; assay: Antifungal activity against Aspergillus niger ATCC 6275 incubated for 72 hrs followed by serial sub-cultivation for 72 hrs by serial dilution technique; assay type: functional; settings: ATCC 6275, 72 h; how it was run: as §1
[24] = test system: Staphylococcus aureus; assay: Antibacterial activity against Staphylococcus aureus ATCC 6538 after 24 hrs by microdilution method; assay type: functional; settings: ATCC 6538, 24 h; how it was run: as §2
[25] = test system: Salmonella typhimurium; assay: Antibacterial activity against Salmonella Typhimurium ATCC 13311 incubated for 24 hrs followed by serial sub-cultivation for 24 hrs by microdilution; assay type: functional, Salmonella enterica subsp. enterica serovar Typhimurium; settings: Salmonella enterica, ATCC 13311, 24 h; how it was run: as §4
[26] = test system: Escherichia coli; assay: Antibacterial activity against Escherichia coli ATCC 35210 incubated for 24 hrs followed by serial sub-cultivation for 24 hrs by microdilution; assay type: functional; settings: ATCC 35210, 24 h; how it was run: as §4
[27] = test system: Aspergillus flavus; assay: Antifungal activity against Aspergillus flavus ATCC 9643 after 72 hrs by serial dilution technique; assay type: functional; settings: ATCC 9643, 72 h; how it was run: as §3
[28] = test system: Penicillium ochrochloron; assay: Ratio of bifonazole to compound for Penicillium ochrochloron ATCC 9112; assay type: functional
[29] = test system: Talaromyces funiculosus; assay: Antifungal activity against Penicillium funiculosum ATCC 36839 incubated for 72 hrs followed by serial sub-cultivation for 72 hrs by serial dilution technique; assay type: functional; settings: ATCC 36839, 72 h; how it was run: as §1
[30] = test system: Salmonella typhimurium; assay: Antibacterial activity against Salmonella Typhimurium ATCC 13311 after 24 hrs by microdilution method; assay type: functional, Salmonella enterica subsp. enterica serovar Typhimurium; settings: Salmonella enterica, ATCC 13311, 24 h; how it was run: as §2
[31] = test system: Aspergillus ochraceus; assay: Ratio of bifonazole to compound for Aspergillus ochraceus ATCC 12066; assay type: functional
[32] = test system: Bacillus cereus; assay: Antibacterial activity against clinical isolate of Bacillus cereus incubated for 24 hrs followed by serial sub-cultivation for 24 hrs by microdilution; assay type: functional; how it was run: as §4
[33] = test system: Escherichia coli; assay: Antibacterial activity against Escherichia coli ATCC 35210 after 24 hrs by microdilution method; assay type: functional; settings: ATCC 35210, 24 h; how it was run: as §2
[34] = test system: Bacillus cereus; assay: Antibacterial activity against clinical isolate of Bacillus cereus after 24 hrs by microdilution method; assay type: functional; how it was run: as §2
[35] = test system: Penicillium ochrochloron; assay: Antifungal activity against Penicillium ochrochloron ATCC 9112 after 72 hrs by serial dilution technique; assay type: functional; settings: ATCC 9112, 72 h; how it was run: as §3
[36] = test system: Staphylococcus aureus; assay: Antibacterial activity against Staphylococcus aureus ATCC 6538 incubated for 24 hrs followed by serial sub-cultivation for 24 hrs by microdilution method; assay type: functional; settings: ATCC 6538, 24 h; how it was run: as §4
[37] = test system: Aspergillus ochraceus; assay: Antifungal activity against Aspergillus ochraceus ATCC 12066 after 72 hrs by serial dilution technique; assay type: functional; settings: ATCC 12066, 72 h; how it was run: as §3
[38] = test system: Penicillium ochrochloron; assay: Ratio of ketoconazole to compound for Penicillium ochrochloron ATCC 9112; assay type: functional
[39] = test system: Aspergillus ochraceus; assay: Antifungal activity against Aspergillus ochraceus after 72 hrs by serial dilution technique
[40] = test system: Talaromyces funiculosus; assay: Antifungal activity against Penicillium funiculosum ATCC 36839 after 72 hrs by serial dilution technique; assay type: functional; settings: ATCC 36839, 72 h; how it was run: as §3
[41] = test system: Pseudomonas aeruginosa; assay: Antibacterial activity against Pseudomonas aeruginosa ATCC 27853 incubated for 24 hrs followed by serial sub-cultivation for 24 hrs by microdilution; assay type: functional; settings: ATCC 27853, 24 h; how it was run: as §4
[42] = test system: Trichoderma viride; assay: Ratio of bifonazole to compound for Trichoderma viride IAM 5061; assay type: functional
[43] = test system: Aspergillus fumigatus; assay: Ratio of ketoconazole to compound for Aspergillus fumigatus isolated from human; assay type: functional

CNc1nc(C)c(C(=O)/C=C/c2cccc(Cl)c2Cl)s1
76.5 µM: MFC [2] | MIC [10] | MBC [11] | MBC [25]
10: Ratio [4] | Ratio [6] | Ratio [12] | Ratio [14] | Ratio [18] | Ratio [22] | Ratio [28] | Ratio [31] | Ratio [38] | Ratio [42] | Ratio [43]
61.2 µM: MFC [1] | MFC [7] | MFC [8] | MIC [9] | MFC [16] | MFC [17] | MFC [23] | MIC [24] | MBC [26] | MFC [29] | MIC [30] | MBC [32]
45.9 µM: MIC [5] | MIC [33] | MIC [34]
91.7 µM: MBC [19] | MIC [20] | MBC [21] | MBC [36] | MBC [41]
30.6 µM: MIC [3] | MIC [13] | MIC [15] | MIC [27] | MIC [35] | MIC [37] | MIC [39] | MIC [40]

CNc1nc(C)c(C(=O)/C=C/c2cccc(Br)c2)s1
74.2 µM: MFC [2] | MIC [9] | MIC [10] | MBC [11] | MBC [25] | MBC [26] | MBC [32] | MIC [33] | MBC [36] | MBC [41]
10: Ratio [4] | Ratio [6] | Ratio [12] | Ratio [14] | Ratio [18] | Ratio [22] | Ratio [28] | Ratio [31] | Ratio [38] | Ratio [42] | Ratio [43]
89 µM: MBC [19] | MIC [20]
99.3 µM: MIC [34]
59.3 µM: MFC [1] | MFC [7] | MFC [8] | MFC [16] | MFC [17] | MBC [21] | MFC [23] | MIC [24] | MFC [29] | MIC [30]
44.5 µM: MIC [5] | MIC [15]
14.8 µM: MIC [3]
29.7 µM: MIC [13] | MIC [27] | MIC [35] | MIC [37] | MIC [39] | MIC [40]

CCNc1nc(C)c(C(=O)/C=C/c2cccc(Br)c2)s1
58.2 µM: MFC [8]
57.1 µM: MFC [2] | MIC [3] | MIC [9] | MIC [10] | MFC [17] | MFC [23] | MIC [24] | MIC [30] | MIC [33]
85.7 µM: MIC [20] | MBC [21]
28.6 µM: MIC [34]
57.2 µM: MFC [1] | MFC [7]
10: Ratio [4] | Ratio [6] | Ratio [12] | Ratio [14] | Ratio [18] | Ratio [22] | Ratio [28] | Ratio [31] | Ratio [38] | Ratio [42] | Ratio [43]
100 µM: MBC [19]
28.9 µM: MIC [5] | MIC [13] | MIC [35] | MIC [37] | MIC [40]
42.9 µM: MIC [15] | MFC [16] | MIC [27] | MFC [29] | MIC [39]
71.4 µM: MBC [11] | MBC [25] | MBC [26] | MBC [32] | MBC [36] | MBC [41]

Reference: ChEMBL document CHEMBL1926569, “Novel (E)-1-(4-methyl-2-(alkylamino)thiazol-5-yl)-3-arylprop-2-en-1-ones as potent antimicrobial agents” (2011)
